Results published in ChEMBL document CHEMBL4382285, “Discovery of Novel Retigabine Derivatives as Potent KCNQ4 and KCNQ5 Channel Agonists with Improved Specificity” (ACS Med Chem Lett, 2019).
Active and inactive are the calls of the source. The rule behind the calls is not given here.

Key:
Type in all cases: cell-based
[1] = target: T1, Potassium voltage-gated channel subfamily KQT member 4 (Homo sapiens) (UniProt P56696); assay: Effect on voltage-dependent activation of human KCNQ4 expressed in CHOK1 cells assessed as negative shift in current activation curve at 10 uM by whole cell patch clamp assay
T1 sequence (whole entry): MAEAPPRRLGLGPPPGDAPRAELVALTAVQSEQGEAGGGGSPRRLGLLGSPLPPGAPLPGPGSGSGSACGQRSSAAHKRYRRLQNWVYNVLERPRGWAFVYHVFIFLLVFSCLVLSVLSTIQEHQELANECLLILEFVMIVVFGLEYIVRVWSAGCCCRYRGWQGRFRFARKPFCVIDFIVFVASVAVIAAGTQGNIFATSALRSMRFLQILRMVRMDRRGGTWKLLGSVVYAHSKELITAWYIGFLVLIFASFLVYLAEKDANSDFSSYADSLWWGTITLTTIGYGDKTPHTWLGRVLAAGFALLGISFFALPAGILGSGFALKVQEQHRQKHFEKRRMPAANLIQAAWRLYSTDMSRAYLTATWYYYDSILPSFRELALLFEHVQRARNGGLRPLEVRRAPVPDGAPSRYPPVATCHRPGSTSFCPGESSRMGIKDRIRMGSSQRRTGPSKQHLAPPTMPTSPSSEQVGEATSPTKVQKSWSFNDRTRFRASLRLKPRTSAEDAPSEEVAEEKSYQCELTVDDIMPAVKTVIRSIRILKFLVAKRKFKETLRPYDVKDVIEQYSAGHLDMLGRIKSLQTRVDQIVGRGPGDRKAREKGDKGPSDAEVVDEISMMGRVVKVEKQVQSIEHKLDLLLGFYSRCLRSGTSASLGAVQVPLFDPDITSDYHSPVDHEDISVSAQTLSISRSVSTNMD

[2] = target: Potassium voltage-gated channel subfamily KQT member 2 (Rattus norvegicus) (UniProt O88943); assay: Effect on voltage-dependent activation of rat KCNQ2 expressed in CHOK1 cells assessed as negative shift in current activation curve at 10 uM by whole cell patch clamp assay
Potassium voltage-gated channel subfamily KQT member 2 (Rattus norvegicus), sequence (O88943 whole entry): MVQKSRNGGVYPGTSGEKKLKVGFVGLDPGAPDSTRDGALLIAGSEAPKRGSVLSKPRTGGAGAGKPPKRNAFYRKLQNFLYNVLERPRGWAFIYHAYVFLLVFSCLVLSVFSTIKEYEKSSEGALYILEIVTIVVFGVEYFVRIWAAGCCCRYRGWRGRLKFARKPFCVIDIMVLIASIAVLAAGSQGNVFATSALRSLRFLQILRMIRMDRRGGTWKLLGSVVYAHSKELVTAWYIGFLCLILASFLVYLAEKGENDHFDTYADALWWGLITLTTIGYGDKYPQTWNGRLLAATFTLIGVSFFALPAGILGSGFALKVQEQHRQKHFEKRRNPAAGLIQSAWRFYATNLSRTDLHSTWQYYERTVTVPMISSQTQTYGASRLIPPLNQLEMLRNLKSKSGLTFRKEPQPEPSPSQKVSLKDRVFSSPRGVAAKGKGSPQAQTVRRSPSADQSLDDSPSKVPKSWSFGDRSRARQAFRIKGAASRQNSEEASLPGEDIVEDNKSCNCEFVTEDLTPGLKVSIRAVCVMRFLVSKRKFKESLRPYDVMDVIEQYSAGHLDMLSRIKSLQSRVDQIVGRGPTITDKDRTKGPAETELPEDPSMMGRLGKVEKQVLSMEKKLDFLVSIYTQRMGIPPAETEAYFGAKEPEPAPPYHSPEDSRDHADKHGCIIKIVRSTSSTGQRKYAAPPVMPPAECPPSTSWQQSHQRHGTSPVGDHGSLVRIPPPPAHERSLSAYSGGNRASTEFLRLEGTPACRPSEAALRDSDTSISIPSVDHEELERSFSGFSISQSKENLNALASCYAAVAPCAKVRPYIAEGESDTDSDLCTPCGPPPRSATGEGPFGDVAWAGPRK

[3] = target: T2, Potassium voltage-gated channel subfamily KQT member 3 (Rattus norvegicus) (UniProt O88944); assay: Activity at rat KCNQ3 expressed in CHOK1 cells assessed as ratio of amplitude of outward current in presence of test compound to amplitude of outward current in absence of test compound at 10 uM at -10 mV by whole cell patch clamp assay
T2 sequence (whole entry): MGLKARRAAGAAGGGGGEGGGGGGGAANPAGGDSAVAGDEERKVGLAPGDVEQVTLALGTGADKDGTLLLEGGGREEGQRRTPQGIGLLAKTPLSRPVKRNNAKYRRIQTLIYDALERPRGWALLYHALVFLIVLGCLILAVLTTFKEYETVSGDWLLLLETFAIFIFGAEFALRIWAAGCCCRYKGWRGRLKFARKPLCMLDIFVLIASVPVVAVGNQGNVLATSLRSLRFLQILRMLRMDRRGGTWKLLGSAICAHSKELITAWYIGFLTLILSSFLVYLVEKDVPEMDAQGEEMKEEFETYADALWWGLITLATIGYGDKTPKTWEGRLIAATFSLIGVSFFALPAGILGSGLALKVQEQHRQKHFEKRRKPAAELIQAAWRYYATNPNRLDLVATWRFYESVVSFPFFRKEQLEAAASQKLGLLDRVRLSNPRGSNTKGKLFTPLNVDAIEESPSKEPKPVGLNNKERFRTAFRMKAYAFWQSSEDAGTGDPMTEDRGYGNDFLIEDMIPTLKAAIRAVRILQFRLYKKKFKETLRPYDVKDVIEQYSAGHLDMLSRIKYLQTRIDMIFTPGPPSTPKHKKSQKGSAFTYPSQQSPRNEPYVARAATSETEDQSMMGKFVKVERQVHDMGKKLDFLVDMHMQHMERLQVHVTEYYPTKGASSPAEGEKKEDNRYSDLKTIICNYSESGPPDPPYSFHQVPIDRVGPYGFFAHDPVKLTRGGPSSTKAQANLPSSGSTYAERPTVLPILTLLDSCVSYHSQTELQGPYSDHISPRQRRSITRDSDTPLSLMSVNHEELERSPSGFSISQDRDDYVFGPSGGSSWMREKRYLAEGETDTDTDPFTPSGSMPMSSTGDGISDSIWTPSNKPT
How it was run: (§1)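 CHO-K1 cells individually transfected with a single KCNQ subtype; whole-cell voltage clamp. Held at −80 mV, stepped from −90 to +60 mV in 10 mV increments (1500 ms), then to −120 mV for 500 ms. Outward current at −10 or +60 mV measured before (I0) and after (I) 10 μM compound; I/I0 >1 counts as activation. More than four cells per compound.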

[4] = target: T3, Potassium voltage-gated channel subfamily KQT member 1 (Homo sapiens, UniProt P51787); assay: Activity at human KCNQ1 expressed in CHOK1 cells assessed as ratio of amplitude of outward current in presence of test compound to amplitude of outward current in absence of test compound at 10 uM at -10 mV by whole cell patch clamp assay; how it was run: as §1
T3 sequence (P51787 whole entry): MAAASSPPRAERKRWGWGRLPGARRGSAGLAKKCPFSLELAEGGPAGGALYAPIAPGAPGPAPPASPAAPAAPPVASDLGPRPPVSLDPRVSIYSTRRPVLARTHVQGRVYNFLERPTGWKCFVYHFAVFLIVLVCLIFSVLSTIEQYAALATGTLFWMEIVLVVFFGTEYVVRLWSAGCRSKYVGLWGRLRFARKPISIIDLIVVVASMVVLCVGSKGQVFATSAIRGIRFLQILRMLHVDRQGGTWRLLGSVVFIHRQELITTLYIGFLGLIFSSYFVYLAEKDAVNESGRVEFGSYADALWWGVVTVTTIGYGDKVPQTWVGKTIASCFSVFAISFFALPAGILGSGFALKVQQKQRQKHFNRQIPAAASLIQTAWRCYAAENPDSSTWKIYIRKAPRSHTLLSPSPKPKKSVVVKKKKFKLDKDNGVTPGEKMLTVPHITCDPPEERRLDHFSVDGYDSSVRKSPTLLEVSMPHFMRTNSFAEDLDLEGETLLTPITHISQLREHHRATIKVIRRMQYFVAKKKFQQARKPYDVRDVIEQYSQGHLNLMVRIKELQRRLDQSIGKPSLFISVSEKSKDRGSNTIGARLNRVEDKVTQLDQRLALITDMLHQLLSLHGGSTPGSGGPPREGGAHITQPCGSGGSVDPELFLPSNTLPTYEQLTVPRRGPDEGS

[5] = target: T3, Potassium voltage-gated channel subfamily KQT member 1; assay: Activity at human KCNQ1 expressed in CHOK1 cells assessed as ratio of amplitude of outward current in presence of test compound to amplitude of outward current in absence of test compound at 10 uM at +60 mV by whole cell patch clamp assay; how it was run: as §1

For C#CCN(Cc1ccc(F)cc1)c1ccc(NC(=O)OCC)c(NC(=O)OCC)c1, the Activity [1] was “inactive”, the Activity [2] was “inactive” and the Ratio [3] was 1.6. It also gave a Ratio [4] of 1 and a Ratio [5] of 1.
